Experimental findings from article PMC11541586 (Communications Biology, 2024) are described below.

The target in one assay is human LPA1 (Homo sapiens, UniProt Q92633). As to the kind of experiment: NanoBiT-G-protein dissociation assay. The class given is cell-based. The procedure, abridged:
(§1)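 Human LPA1 (N-terminal FLAG-tagged, wild type or point mutant) is co-transfected into HEK293T cells with LgBiT-Gαi1, untagged Gβ1 and SmBiT-Gγ2 C68S. After 1 d, cells are resuspended in HBSS with 0.01% fatty-acid-free BSA and loaded with coelenterazine for 2 h.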

The target of another assay is human LPA1 L278A mutant (Homo sapiens, UniProt Q92633, L278A). As to the kind of experiment: NanoBiT-G-protein dissociation assay, LPA1 L278A mutant. Format: cell-based. The gist of the method:
as §1

The subject of another assay is CNRs. Kind of assay: NanoBiT-G-protein dissociation assay for CNRs. The class given is cell-based, human.
A further assay has as its target human LPA1 W210A mutant (Homo sapiens, UniProt Q92633, W210A). Kind of assay: NanoBiT-G-protein dissociation assay, LPA1 W210A mutant. Format: cell-based. The gist of the method:
as §1

In a further assay the target is T1, FFAR4 (Homo sapiens, UniProt Q5NUL3).
T1 sequence (Q5NUL3 1-361): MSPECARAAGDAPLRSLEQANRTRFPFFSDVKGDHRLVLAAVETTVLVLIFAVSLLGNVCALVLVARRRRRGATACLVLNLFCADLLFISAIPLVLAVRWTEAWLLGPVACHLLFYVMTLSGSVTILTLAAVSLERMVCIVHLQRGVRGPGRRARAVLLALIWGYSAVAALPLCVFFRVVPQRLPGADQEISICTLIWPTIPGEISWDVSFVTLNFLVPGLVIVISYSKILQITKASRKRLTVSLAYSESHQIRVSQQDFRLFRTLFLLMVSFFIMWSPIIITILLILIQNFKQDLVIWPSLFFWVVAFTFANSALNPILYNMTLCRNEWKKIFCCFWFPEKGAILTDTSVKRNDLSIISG
Kind of assay: NanoBiT-G-protein dissociation assay for FFAR4. The class given is cell-based. As to conditions: FFAR4 (b17 prints FFARs).

The target of a further assay is human LPA1 W271F mutant (Homo sapiens, UniProt Q92633, W271F). As to the kind of experiment: NanoBiT-G-protein dissociation assay, LPA1 W271F mutant. The class given is cell-based. The procedure, abridged: as §1
human LPA1 W271F mutant, sequence (Q92633 whole entry W271F): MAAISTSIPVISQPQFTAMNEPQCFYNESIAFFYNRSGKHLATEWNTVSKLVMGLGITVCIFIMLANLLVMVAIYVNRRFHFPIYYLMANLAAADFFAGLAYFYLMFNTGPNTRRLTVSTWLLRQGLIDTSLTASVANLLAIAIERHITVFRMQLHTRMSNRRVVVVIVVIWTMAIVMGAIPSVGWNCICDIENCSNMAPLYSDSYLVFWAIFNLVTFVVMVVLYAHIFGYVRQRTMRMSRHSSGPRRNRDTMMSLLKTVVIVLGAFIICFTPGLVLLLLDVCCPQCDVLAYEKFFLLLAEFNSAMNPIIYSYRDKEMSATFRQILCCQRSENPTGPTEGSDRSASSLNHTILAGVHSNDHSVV

human LPA1, sequence (Q92633 whole entry): as the sequence (Q92633 whole entry W271F) above, with F271W counted along it
human LPA1 L278A mutant, sequence (Q92633 whole entry L278A): as the sequence (Q92633 whole entry W271F) above, with F271W, L278A counted along it
human LPA1 W210A mutant, sequence (Q92633 whole entry W210A): as the sequence (Q92633 whole entry W271F) above, with W210A, F271W counted along it

As a reminder, the EC50 is the concentration needed to bring the measured effect to its halfway point. Read a low EC50 as higher potency in that assay. For the compound `CCc1oc2c([C@H](CO)N(CC)CC)cccc2c1C` [CpY, (2R)-2-(diethylamino)-2-(2-ethyl-3-methyl-benzofuran-7-yl)ethanol], the EC50 on human LPA1 (EC50, WT LPA1) is 0.95 nM. Further, the “Emax relative to LPA” value at human LPA1 (compared with LPA) came to 1.5 fold. Moreover, the “agonistic activity (EC50) relative to LPA” value on human LPA1 (compared with LPA) came to 20 fold. The figures for the “response of mutant compared with wild type” value on human LPA1 L278A mutant, on human LPA1 W210A mutant and on human LPA1 W271F mutant were “reduced the activity”, “responsive” and “reduction in response”, respectively. The “effect on receptor” value in the assay on CNRs and on FFAR4 was “no activity” in each case.
